{"source": "ChEMBL document CHEMBL3124904", "about": "“Second-generation derivatives of the eukaryotic translation initiation inhibitor pateamine A targeting eIF4A as potential anticancer agents” (Bioorg Med Chem, 2014)", "key": {"[1]": {"test": "Antiproliferative activity against human Jurkat T cells after 72 hrs by MTT assay", "type": "functional, cell-based", "how_it_was_run": "(§1)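 HeLa and SK-MEL2 grown in DMEM, Jurkat in RPMI 1640, each with 10% FBS and penicillin-streptomycin, at 37 °C and 5% CO2. Adherent cells seeded at 2000/well and left to recover overnight; Jurkat seeded at 5000/well with no recovery. Compound added in DMSO (0.1% final), then 72 h incubation and MTT readout.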"}, "MEF": {"system": "MEF", "test": "Antiproliferative activity against MEF after 72 hrs by MTT assay", "type": "cell-based", "conditions": "Mus musculus"}, "[2]": {"test": "Half life in RPMI media at 1 uM by HPLC analysis", "type": "physicochemical", "how_it_was_run": "(§2)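 Compound added from DMSO stock to pre-heated RPMI 1640 (1.8 mL) plus 0.2 mL human AB male serum or FBS, or to 2 mL RPMI alone, at final 1 or 10 μM. Samples analysed by HPLC at pH 9.5 (formic acid/ammonia in acetonitrile/water), with conversion taken from the substrate/internal standard peak ratio. Run in triplicate; half-lives ± SD.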"}, "[3]": {"test": "Half life in RPMI media at 1 uM by HPLC analysis in presence of fetal bovine serum", "type": "ADME", "conditions": "cattle", "how_it_was_run": "as §2"}, "[4]": {"test": "Selectivity ratio of IC50 for MEF to IC50 for human SK-MEL-2 cells", "type": "cell-based", "conditions": "mouse (MEF) and human (SK-MEL-2 cells), MEF and SK-MEL-2 cells; read-out: Ratio IC50"}, "[5]": {"molecular_target": "T1, DNA polymerase alpha catalytic subunit (Homo sapiens, UniProt P09884)", "T1 sequence (P09884 whole entry)": "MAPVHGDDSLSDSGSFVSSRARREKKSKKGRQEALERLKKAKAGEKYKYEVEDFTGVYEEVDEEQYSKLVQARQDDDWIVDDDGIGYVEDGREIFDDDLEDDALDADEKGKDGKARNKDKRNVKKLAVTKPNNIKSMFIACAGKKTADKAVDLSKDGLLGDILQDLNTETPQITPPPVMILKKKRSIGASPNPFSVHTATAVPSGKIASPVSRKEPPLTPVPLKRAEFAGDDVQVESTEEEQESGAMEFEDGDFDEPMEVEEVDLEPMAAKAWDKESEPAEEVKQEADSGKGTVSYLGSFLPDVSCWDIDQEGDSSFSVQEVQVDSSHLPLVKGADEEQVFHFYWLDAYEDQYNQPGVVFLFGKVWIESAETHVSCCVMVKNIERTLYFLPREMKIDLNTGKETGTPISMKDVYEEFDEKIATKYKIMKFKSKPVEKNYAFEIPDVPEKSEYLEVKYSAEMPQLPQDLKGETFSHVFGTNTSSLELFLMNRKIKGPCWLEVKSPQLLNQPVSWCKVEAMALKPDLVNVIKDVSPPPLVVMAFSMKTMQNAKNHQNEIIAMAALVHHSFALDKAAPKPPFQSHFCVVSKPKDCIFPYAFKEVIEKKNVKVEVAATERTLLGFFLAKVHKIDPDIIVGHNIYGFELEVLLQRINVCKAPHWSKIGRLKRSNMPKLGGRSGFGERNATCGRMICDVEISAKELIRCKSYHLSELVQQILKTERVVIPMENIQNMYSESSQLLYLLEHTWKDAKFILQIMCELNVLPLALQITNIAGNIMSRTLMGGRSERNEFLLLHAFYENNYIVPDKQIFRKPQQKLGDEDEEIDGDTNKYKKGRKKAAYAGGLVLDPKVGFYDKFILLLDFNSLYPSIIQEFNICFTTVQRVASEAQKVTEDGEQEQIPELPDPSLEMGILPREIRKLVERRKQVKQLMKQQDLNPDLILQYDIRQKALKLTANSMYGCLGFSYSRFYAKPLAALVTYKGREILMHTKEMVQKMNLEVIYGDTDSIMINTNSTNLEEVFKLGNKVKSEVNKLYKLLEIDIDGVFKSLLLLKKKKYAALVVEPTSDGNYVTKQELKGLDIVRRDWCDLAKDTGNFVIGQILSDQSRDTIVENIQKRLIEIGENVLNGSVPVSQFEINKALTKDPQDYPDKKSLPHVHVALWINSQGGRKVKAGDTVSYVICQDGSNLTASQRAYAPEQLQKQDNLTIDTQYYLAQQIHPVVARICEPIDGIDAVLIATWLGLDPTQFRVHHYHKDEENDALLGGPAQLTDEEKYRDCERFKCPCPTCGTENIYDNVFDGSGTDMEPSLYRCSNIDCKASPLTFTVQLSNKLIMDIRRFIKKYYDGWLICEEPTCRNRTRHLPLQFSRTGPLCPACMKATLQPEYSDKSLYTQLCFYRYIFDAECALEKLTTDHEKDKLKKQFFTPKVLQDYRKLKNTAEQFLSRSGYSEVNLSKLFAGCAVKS", "test": "Inhibition of DNA polymerase-alpha (unknown origin) assessed as incorporation of Br(d)UTP by colorimetric analysis"}, "[6]": {"test": "Half life in RPMI media at 10 uM by HPLC analysis", "type": "physicochemical", "how_it_was_run": "as §2"}, "[7]": {"test": "Antiproliferative activity against BAEC assessed as DNA synthesis level after 24 hrs by thymidine incorporation assay", "conditions": "Bos taurus", "how_it_was_run": "(§3)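 Cells kept at 37 °C, 5% CO2 with penicillin-streptomycin and 10% FBS. Adherent lines seeded at 2000 cells/well and left to recover overnight; Jurkat seeded at 5000 cells/well with no recovery period. Compound added in DMSO (0.1% final, vehicle-only control) at 0.001–100 nM over 10 wells. DNA synthesis read out after 24 h. Mean IC50 from at least 3 independent assays.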"}, "RKO": {"system": "RKO", "test": "Antiproliferative activity against human RKO cells assessed as DNA synthesis level after 24 hrs by thymidine incorporation assay", "type": "functional, cell-based", "how_it_was_run": "as §3"}, "HaCaT": {"system": "HaCaT", "test": "Antiproliferative activity against human HaCaT cells assessed as DNA synthesis level after 24 hrs by thymidine incorporation assay", "type": "functional, cell-based", "how_it_was_run": "as §3"}, "[8]": {"test": "Half life in RPMI media at 1 uM by HPLC analysis in presence of human blood serum", "type": "ADME", "how_it_was_run": "as §2"}, "SK-MEL-2 [9]": {"system": "SK-MEL-2", "test": "Selectivity ratio of IC50 for human SK-MEL-2 cells in presence of 5% FBS to IC50 for human SK-MEL-2 cells in presence of 10% FBS", "type": "functional"}, "[10]": {"test": "Selectivity ratio of IC50 for MEF to IC50 for human HeLa cells", "type": "cell-based", "conditions": "mouse (MEF) and human (HeLa cells), read-out: Ratio IC50"}, "Jurkat": {"system": "Jurkat", "test": "Immunosuppressive activity in human Jurkat T cells assessed as inhibition of IL-2 transcription", "type": "functional, cell-based"}, "SK-MEL-2 [11]": {"system": "SK-MEL-2", "test": "Antiproliferative activity against human SK-MEL-2 cells after 72 hrs by MTT assay in presence of 5% FBS", "type": "functional, cell-based", "conditions": "SK-MEL-2, 72 h", "how_it_was_run": "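SK-MEL2 grown with reduced serum (5% FBS) to slow proliferation. Compounds added in DMSO (0.1% final), followed by a 72 h MTT proliferation assay.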"}, "SK-MEL-2 [12]": {"system": "SK-MEL-2", "test": "Antiproliferative activity against human SK-MEL-2 cells after 72 hrs by MTT assay in presence of 10% FBS", "type": "functional, cell-based", "conditions": "SK-MEL-2, 72 h", "how_it_was_run": "as §1"}, "HeLa [13]": {"system": "HeLa", "test": "Antiproliferative activity against human HeLa cells after 72 hrs by MTT assay", "type": "functional, cell-based", "how_it_was_run": "as §1"}, "[14]": {"test": "Half life in RPMI media at 10 uM by HPLC analysis in presence of human blood serum", "type": "ADME", "how_it_was_run": "as §2"}, "HeLa [15]": {"system": "HeLa", "test": "Antiproliferative activity against human HeLa cells assessed as DNA synthesis level after 24 hrs by thymidine incorporation assay", "type": "functional, cell-based", "how_it_was_run": "as §3"}}}
{"smiles": "CC(/C=C/C(C)=C/[C@@H]1Cc2nc(cs2)CCCCC(=O)O[C@@H](C)C/C(C)=C/C=C\\C(=O)O1)=C\\CN(C)C", "values": [{"measurement": "IC50", "setting": "[1]", "result": 11, "unit": "nM"}, {"measurement": "IC50", "setting": "MEF", "result": "> 50", "unit": "nM"}, {"measurement": "t1/2", "setting": "[2]", "result": 5.11, "unit": "h"}, {"measurement": "t1/2", "setting": "[3]", "result": 19.9, "unit": "h"}, {"measurement": "selectivity ratio", "setting": "[4]", "result": 5}, {"measurement": "IC50", "setting": "[5]", "result": 3000, "unit": "nM"}, {"measurement": "t1/2", "setting": "[6]", "result": 3.25, "unit": "h"}, {"measurement": "IC50", "setting": "[7]", "result": 1.97, "unit": "nM"}, {"measurement": "IC50", "setting": "RKO", "result": 1.2, "unit": "nM"}, {"measurement": "IC50", "setting": "HaCaT", "result": 0.9, "unit": "nM"}, {"measurement": "t1/2", "setting": "[8]", "result": 24, "unit": "h"}, {"measurement": "Ratio IC50", "setting": "SK-MEL-2 [9]", "result": 2}, {"measurement": "selectivity ratio", "setting": "[10]", "result": 5}, {"measurement": "IC50", "setting": "Jurkat", "result": 0.81, "unit": "nM"}, {"measurement": "IC50", "setting": "SK-MEL-2 [11]", "result": 30, "unit": "nM"}, {"measurement": "IC50", "setting": "SK-MEL-2 [12]", "result": 13, "unit": "nM"}, {"measurement": "IC50", "setting": "HeLa [13]", "result": 9.8, "unit": "nM"}, {"measurement": "t1/2", "setting": "[14]", "result": 13, "unit": "h"}, {"measurement": "IC50", "setting": "HeLa [15]", "result": 4.5, "unit": "nM"}]}
